The values that follow come from article PMC6551323 (Acta biomaterialia, 2018).

The format of the series is in vitro ADME, bovine. Conditions: healthy explants; 24 h absorption, 7-day desorption in 10x PBS. In outline: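 After 24 h uptake of 30 µM 5-FAM-labelled peptide at 37 °C, bovine cartilage disks were desorbed in 1x or 10x PBS with protease inhibitors for up to 7 days. The bath was changed daily and desorbed peptide was read by plate reader. % retention is moles remaining in tissue after desorption divided by moles taken up at 24 h. Mean ± SD, n=6–8 explants, ≥4 animals.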

Consider (ARRRAARA)4 [CPC +16], for which the “% CPC desorbed in 10x PBS over 7 days” value is on record as “about 40%”.
